The text below walks through data of PubChem BioAssay.

A short description of experiment [1]: inhibitors of TNFa-induced NFkB p65 translocation, primary screen, imaging, HUVEC, MLSMR starter and 10KST1 sets (AID 438;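 active means inhibition above 20% together with a positive visual image hit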;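 further: compound added about 3h40 before a 20 min TNFalpha stimulation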;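 on inhibition: signal is the nuclear over cytoplasmic p65 intensity ratio per well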). The note with it: HUVEC TNFa-induced p65 nuclear translocation; cell count: measured here: nuclei count (cytotoxicity indicator), at 2.08 µM; inhibition: at 2 µM, stronger effect = higher value, 0% TNFa-plus-vehicle, 100% no-TNFa wells.
The nature of experiment [2]: endothelial E-selectin expression blockers – imaging, HUVEC, immunofluorescence, MLSMR starter and 10KST1 sets, primary screen (AID 487;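 active means visually confirmed hit in the image check and inhibition above 20%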;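 on inhibition: signal is fraction of cell area covered by stained E-selectin grains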;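 on nuclei count: 100% = median nuclei count of all wells on the same plate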). The conditions noted are these: HUVEC TNFalpha-induced E-selectin immunofluorescence imaging, at 2 µM; inhibition: stronger effect = higher value; nuclei count: measured here: cell number, toxicity.
The nature of experiment [3]: Primary imaging screen for DUSP6 inhibitors that restore phospho-Erk in transfected HeLa cells, chemical complementation (AID 609;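 active means compounds giving at least 50% inhibition in the cell-based MKP-3 phosphatase rescue imaging test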;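 on inhibition: phospho-Erk level distribution per well compared with pooled transfected vehicle control wells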). The note with it: HeLa MKP-3 transfected, phospho-Erk imaging KS statistic, at 10 µM, cells stimulated with TPA for 15 min.
For experiment [4], the target named is Dual specificity protein phosphatase 6 (Homo sapiens) (UniProt Q16828). The experiment is described as above. The note with it: HeLa MKP-3 transfected, phospho-Erk imaging KS statistic; at 10 µM; stronger effect = higher value; cells stimulated with TPA for 15 min.
Dual specificity protein phosphatase 6 (Homo sapiens), sequence (Q16828 whole entry, looked up): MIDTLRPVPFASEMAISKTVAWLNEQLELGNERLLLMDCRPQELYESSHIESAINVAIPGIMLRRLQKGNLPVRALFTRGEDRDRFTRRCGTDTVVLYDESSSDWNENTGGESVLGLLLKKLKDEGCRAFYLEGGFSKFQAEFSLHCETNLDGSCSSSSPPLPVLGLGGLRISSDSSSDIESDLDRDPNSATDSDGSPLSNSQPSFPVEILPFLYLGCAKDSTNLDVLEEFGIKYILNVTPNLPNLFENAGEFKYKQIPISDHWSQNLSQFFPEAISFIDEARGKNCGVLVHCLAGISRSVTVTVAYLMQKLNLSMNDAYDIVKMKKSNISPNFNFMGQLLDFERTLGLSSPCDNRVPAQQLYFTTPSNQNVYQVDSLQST
Experiment [5] addresses Voltage-gated potassium channel subunit beta-2 (Rattus norvegicus) (UniProt P62483). Nature of the experiment: inhibitors of rat Kvbeta2 reductase activity – biochemical, NADPH fluorescence, primary screen (AID 622;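 active means fluorescence slope higher than the sample average by over 3 SD, cut at about -0.22 in these data, passing the limit was not always enough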;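 further: slope of raw intensity against log time taken from 70 to 1610 s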). The note with it: recombinant KvBeta, 4-cyanobenzaldehyde reduction, at 10 µM, stronger effect = higher value.
The target is the same in experiment [6]. Nature of the experiment: enhancers of rat Kvbeta2 NADPH turnover – biochemical, NADPH fluorescence, primary screen (AID 623).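 Further: fluorescence intensity change per second fitted from 20 to 320 s.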 The conditions noted are these: Recombinant KvBeta, NADPH fluorescence decrease slope, 10 min; at 10 µM; stronger effect = lower value.
The target of experiment [7] is Alpha-2C adrenergic receptor (Homo sapiens) (UniProt P18825). The experiment in a line: compounds altering alpha2C-coupled GIRK flux – cell-based, HEK293 alpha2C/GIRK1/2, thallium flux, primary screen (AID 624;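 active means fluorescence slope after compound addition differing from the mean of all screened samples at 99.7% confidence, in either direction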;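 further: slope of fluorescence ratio to pre-addition baseline per second over 15 to 24 s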). The note with it: thallium flux BTC fluorescence, at 10 µM, actives lie on both sides.
Alpha-2C adrenergic receptor (Homo sapiens), sequence (P18825 whole entry, looked up): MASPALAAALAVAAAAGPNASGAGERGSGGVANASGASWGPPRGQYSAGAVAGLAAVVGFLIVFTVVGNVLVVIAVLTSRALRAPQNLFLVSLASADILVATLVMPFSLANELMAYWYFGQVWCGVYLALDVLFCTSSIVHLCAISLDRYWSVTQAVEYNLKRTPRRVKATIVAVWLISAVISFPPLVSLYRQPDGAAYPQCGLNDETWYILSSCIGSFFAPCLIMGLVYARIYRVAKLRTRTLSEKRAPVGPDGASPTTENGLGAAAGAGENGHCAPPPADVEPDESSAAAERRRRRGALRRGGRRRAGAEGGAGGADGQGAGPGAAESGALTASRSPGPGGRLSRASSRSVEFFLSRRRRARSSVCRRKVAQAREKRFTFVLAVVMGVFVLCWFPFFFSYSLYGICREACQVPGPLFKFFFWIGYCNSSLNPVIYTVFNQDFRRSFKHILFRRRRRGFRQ
Experiment [8] is described as follows: inhibitors of larval lipid processing in zebrafish, primary screen, whole organism, PED6 fluorescence, gall bladder and intestine (AID 686;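 active means a full or partial loss of lipid-probe fluorescence in the fish gall bladder, intestine or both, judged by eye; inactive means no fluorescence loss, or compound toxic to the fish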;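 further: larvae 5 to 7 days old with five fish per well; signal comes from phospholipase A2 cleavage of quenched PED6 carried via bile; overnight exposure to compound and PED6 before scoring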). The note with it: Zebrafish larvae PED6 lipid processing, fluorescence scoring; screened at 20 µM (by protocol). The method, boiled down:
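system = live zebrafish larvae aged 5-7 days, whole organism | probe or stimulus = ingested quenched lipid PED6 at 100 nM | doses = 20 µM single dose | timing = overnight exposure | detection = fluorescence microscopy with visual scoring of gall bladder and intestine | read-out = visual per-well fluorescence inhibition score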

The nature of experiment [9]: loss of swimming-algae plug formation – whole organism, Chlamydomonas reinhardtii, WT vs cilia-less mutant, absorbance, 96-well, primary screen (AID 463189;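 active means inhibition at or above 50% relative to wild type and mutant plate controls; inactive means inhibition below 50%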;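 further: 0% = wild type cc124 cells in DMSO and 100% = ciliumless bld1 mutant cells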). The conditions noted are these: Chlamydomonas reinhardtii gravitaxis, OD600 absorbance, 2 days; at 10 µM; stronger effect = higher value.
Where [10] appears, read: measured here: cell density z-score.
[11] abbreviates: measured here: nuclear c-Myc green intensity z-score.
The mark [12] stands for this setting: measured here: nuclear pErk red intensity z-score, stronger effect = higher value.

Activity calls are given as the source filed them.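 How the source made its calls, unless noted: active means NADPH fluorescence slope more negative than the mean of all samples by about 3 SD, 99.7% confidence; inactive means the rest.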

Voltage-gated potassium channel subunit beta-2 (Rattus norvegicus), sequence (P62483 whole entry, looked up): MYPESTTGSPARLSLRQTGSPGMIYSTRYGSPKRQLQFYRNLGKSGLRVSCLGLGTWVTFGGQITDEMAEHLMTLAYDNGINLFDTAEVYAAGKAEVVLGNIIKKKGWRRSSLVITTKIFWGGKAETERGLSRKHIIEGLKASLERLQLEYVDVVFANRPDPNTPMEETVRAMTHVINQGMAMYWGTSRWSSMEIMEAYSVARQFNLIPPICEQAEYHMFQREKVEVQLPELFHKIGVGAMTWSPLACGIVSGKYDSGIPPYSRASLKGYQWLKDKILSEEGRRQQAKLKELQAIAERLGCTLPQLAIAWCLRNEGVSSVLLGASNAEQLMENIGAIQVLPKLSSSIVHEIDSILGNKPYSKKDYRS

As a reminder, the inhibition is the relative decrease from the control value, in per cent. `CCc1[nH]nc2c1C(c1ccc(Br)s1)C(C#N)=C(N)O2` (centres undefined): the cell count in experiment [1] was 504. Besides, the inhibition in [1] is -7.7% (inactive); in experiment [2], -85.9% (inactive); in [4], -8.27% (inactive); in [9] it was 15.9% (inactive). This molecule also gave a nuclei count in experiment [2] of 152%. Moreover, the z-score in [3] (setting [10]) was -0.154; in experiment [3] (setting [11]), 1.13; in [3] (setting [12]), -0.858. In addition, the fluorescence slope in experiment [5] was -0.312 (inactive). In addition, the NADPH fluorescence slope in experiment [6] is 1.7e-05 (inactive). The slope in [7] was 0.00536 (inactive). Also, the result in [8] was inactive.

Take `CSCCC(CO)NC(=O)OCc1ccccc1` (centres undefined): the cell count in experiment [1] amounted to 562. In addition, the inhibition is -15% (inactive) in [1], -130% (inactive) in [2], 3.97% (inactive) in [4] and 2.98% (inactive) in experiment [9]. For the same molecule, the nuclei count in [2] was found to be 142%. The results for the z-score in experiment [3] (setting [10]), in experiment [3] (setting [11]) and in experiment [3] (setting [12]) were 1.72, -0.612 and -0.962, respectively. Further, the fluorescence slope in [5] was -0.503 (inactive). Also, the NADPH fluorescence slope in experiment [6] was -8.5e-05 (inactive). Further, in experiment [7], the slope was 0.00774 (inactive). In [8], the outcome was inactive.

Consider `CCN(CC)CCCn1c(C)cc2c(c1=O)C(c1ccccc1)C(C#N)=C(N)O2` (centres undefined), for which, in experiment [1], the cell count is 417. Moreover, the inhibition in [1] was 11.8% (inactive); in [2], -54.2% (inactive); in experiment [4], 0.671% (inactive); in [9] it was -1.93% (inactive). In experiment [2], this molecule returned a nuclei count of 140%. For the same molecule, the z-score was -0.637 in experiment [3] (setting [10]), 0.212 in [3] (setting [11]) and 1.28 in [3] (setting [12]). Further, the fluorescence slope in [5] was -0.395 (inactive). Further, the NADPH fluorescence slope in [6] is -3.1e-05 (inactive). Moreover, the slope in experiment [7] is 0.0067 (inactive). The molecule was called inactive in experiment [8].

With `CCOC(=O)c1c(C)n(C)c2ccc(OC)c(NC(=O)CN3CCN(Cc4ccccc4)CC3)c12`, in experiment [1], the cell count was 291. In addition, the inhibition in [1] was 0.8% (inactive); in experiment [2] it was -14% (inactive); in experiment [4], -6.59% (inactive); in experiment [9], -10.1% (inactive). In experiment [2], this molecule came in with a nuclei count of 93.5%. The z-score in experiment [3] (setting [10]) was -0.908; in [3] (setting [11]), 0.5; in experiment [3] (setting [12]), 1.45. In addition, the fluorescence slope in [5] is -0.431 (inactive). For the same molecule, the NADPH fluorescence slope in experiment [6] is -0.000147 (inactive). In addition, the slope in [7] is 0.00677 (inactive). Besides, the result in experiment [8] was inactive.

In the case of `COCCCNC(=O)C(C#N)c1nc2ccccc2nc1N1CCCC1` (centres undefined), in experiment [1], the cell count was determined as 459. In addition, the inhibition in experiment [1] is 12.6% (inactive); in experiment [2], -130% (inactive); in experiment [4], 7.83% (inactive); in [9] it was -2.67% (inactive). Besides, the nuclei count in [2] was found to be 156%. Moreover, the z-score in experiment [3] (setting [10]) is 1.4; in [3] (setting [11]) it was 0.549; in experiment [3] (setting [12]), -0.292. In experiment [5], the fluorescence slope was -0.000219 (active). For the same molecule, in [6], the NADPH fluorescence slope was 0 (inactive). For the same molecule, the slope in experiment [7] is 0.0065 (inactive). In addition, the call in experiment [8] was inactive.

Consider `Cc1cc2c(c(=O)n1CC1CCCO1)C(c1ccc3c(c1)OCO3)C(C#N)=C(N)O2` (centres undefined), for which the cell count in experiment [1] amounted to 430. For the same molecule, the inhibition in [1] is -3.9% (inactive); in experiment [2], -118% (inactive); in [4], -2.91% (inactive); in experiment [9], -9.27% (inactive). In addition, the nuclei count in [2] was 138%. The z-score in experiment [3] (setting [10]) was -0.219; in [3] (setting [11]) it was 0.61; in experiment [3] (setting [12]), 1.43. The fluorescence slope in experiment [5] is -0.369 (inactive). In addition, the NADPH fluorescence slope in [6] is -4.9e-05 (inactive). Moreover, in [7], the slope is 0.00655 (inactive). Besides, in experiment [8], the molecule was classed as inactive.

As for `O=C(NCc1ccco1)c1cnn2c1NC(c1ccccc1)CC2C(F)(F)F` (centres undefined), the cell count in experiment [1] was determined as 479. Besides, the inhibition in experiment [1] is -5.5% (inactive); in experiment [2], -25.8% (inactive); in experiment [4], -2.07% (inactive); in [9], -7.85% (inactive). Moreover, the nuclei count in experiment [2] was determined as 107%. For the same molecule, the z-score is -0.862 in experiment [3] (setting [10]), 0.861 in experiment [3] (setting [11]) and -0.0535 in experiment [3] (setting [12]). In addition, in [5], the fluorescence slope was -0.53 (inactive). Also, the NADPH fluorescence slope in experiment [6] was -4e-05 (inactive). Moreover, the slope in experiment [7] was 0.0056 (inactive). Moreover, the call in experiment [8] was inactive.

As to `Cc1cc(C)n2c3c(c(C#N)c2n1)CC(C)(C)OC3`, the cell count in [1] was determined as 670. Further, the inhibition is -7.2% (inactive) in [1], 55.6% (inactive) in experiment [2], 11.3% (inactive) in experiment [4] and 14.5% (inactive) in experiment [9]. The same molecule gave a nuclei count in [2] of 131%. Also, the z-score in experiment [3] (setting [10]) is 0.0106; in experiment [3] (setting [11]), -1.04; in experiment [3] (setting [12]) it was -0.0691. Further, the fluorescence slope in experiment [5] is -0.327 (inactive). For the same molecule, the NADPH fluorescence slope in experiment [6] is 2.8e-06 (inactive). The slope in [7] is 0.00519 (inactive). Also, in [8], the molecule was classed as inactive.

As to `COC(=O)CN(c1nc(C)c(Br)c(OC)n1)S(=O)(=O)c1ccc(C)cc1`, the cell count in [1] was 598. Besides, the inhibition was 6.5% (inactive) in [1], -10.9% (inactive) in experiment [2], 9.82% (inactive) in experiment [4] and -5.5% (inactive) in [9]. The molecule further returned a nuclei count in [2] of 142%. Besides, the z-score in experiment [3] (setting [10]) was determined as 0.877; in experiment [3] (setting [11]), 0.344; in experiment [3] (setting [12]), 0.387. In addition, in [5], the fluorescence slope was -0.379 (inactive). Moreover, the NADPH fluorescence slope in experiment [6] is -2.1e-05 (inactive). Besides, the slope in experiment [7] was 0.0055 (inactive). Further, the molecule was called inactive in experiment [8].

Regarding `CN=C1c2c(-c3ccccc3)c3cc(OC)ccc3n2CCN1C`, the cell count in [1] worked out at 531. In addition, the inhibition in experiment [1] was -21.3% (inactive); in [2], -137% (inactive); in experiment [4], -2.47% (inactive); in [9], 2.56% (inactive). The molecule further yielded a nuclei count in experiment [2] of 145%. Further, the z-score was 0.562 in [3] (setting [10]), 0.295 in experiment [3] (setting [11]) and -0.655 in experiment [3] (setting [12]). Moreover, the fluorescence slope in experiment [5] is -0.118 (active). The NADPH fluorescence slope in [6] was -9.2e-06 (inactive). In [7], the slope is 0.00488 (inactive). Besides, the molecule was classed as inactive in experiment [8].

For `Cc1cc(C)nc(NC2=NCC(=O)N2c2ccccc2)n1`, in [1], the cell count was found to be 599. The inhibition was -3.5% (inactive) in experiment [1], -130% (inactive) in [2], 3.97% (inactive) in experiment [4] and -0.727% (inactive) in experiment [9]. In [2], this molecule displayed a nuclei count of 136%. Further, the z-score in experiment [3] (setting [10]) is 1.19; in [3] (setting [11]), -0.204; in experiment [3] (setting [12]) it was -1.47. The fluorescence slope in [5] is -0.493 (inactive). Further, the NADPH fluorescence slope in [6] is -3.7e-05 (inactive). The slope in experiment [7] is 0.00515 (inactive). The call in experiment [8] was inactive.

For `CN1CCN(C(=O)CSc2nc(-c3cccs3)ccc2C#N)CC1`, the cell count in experiment [1] came to 625. Also, the inhibition in [1] was -11.3% (inactive); in experiment [2], 21.9% (inactive); in experiment [4] it was 6.04% (inactive); in experiment [9], 21.2% (inactive). The nuclei count in experiment [2] is 138%. The z-score was -0.668 in experiment [3] (setting [10]), -0.886 in experiment [3] (setting [11]) and -0.831 in experiment [3] (setting [12]). Also, the fluorescence slope in experiment [5] was -0.299 (inactive). For the same molecule, in experiment [6], the NADPH fluorescence slope was -1.3e-05 (inactive). In addition, in experiment [7], the slope is 0.00609 (inactive). The outcome in experiment [8] was inactive.

Consider `C=CCOC(=O)C1=C(C)NC(SCC(=O)N(CC)CC)=C(C#N)C1c1ccccc1` (centres undefined), for which the cell count in experiment [1] came out at 348. The inhibition in experiment [1] was -0.8% (inactive); in experiment [2] it was -27.9% (inactive); in experiment [4], -0.584% (inactive); in experiment [9], 4.36% (inactive). Besides, the nuclei count in [2] is 140%. The z-score in [3] (setting [10]) was 1.19; in experiment [3] (setting [11]), 0.414; in [3] (setting [12]) it was -0.822. Moreover, in experiment [5], the fluorescence slope is -0.405 (inactive). Moreover, the NADPH fluorescence slope in [6] is -1.3e-05 (inactive). The slope in experiment [7] is 0.00552 (inactive). In addition, the molecule was classed as inactive in experiment [8].
